core dimer inh – blocks dimerization of HCV core protein; AID 1899; TR-FRET GST/Flag-core106 dimerization, 1536-well; inhibition, % at 5 µM; 0.33% of 300,000 active;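 active = inhibition above the mean of all tested compounds plus 3 SD, set per screening campaign, cut at about 45% in these data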
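System: GST/Flag-tagged HCV core106 proteins. Incubation: compound-protein-antibody incubation 4 h at 22.5 °C. Technique: HTRF with 340 nm excitation, 617/671 nm emission. Medium: KF-containing HEPES buffer, pH 7.45, DTT, CHAPS, BSA. Read-out: inhibition (%) from 671 over 617 nm ratio. Also added: Eu(K)-anti-GST 90 ng/mL plus XL665-anti-Flag 1 µg/mL.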
HCV NS3 hel inh – HCV NS3 helicase inhibition. NS3 helicase DNA unwinding, Cy5 molecular beacon fluorescence. AID 1800. inhibition, % at 10.9 µM. 0.56% of 290,000 active;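 active = inhibition above the mean of all tested compounds plus 3 SD, set per campaign, cut at about 35% in these data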;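 note: 0% = DMSO wells and 100% = thioflavine S control wells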
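Control set: DMSO versus 110 µM thioflavine S; Material: NS3 helicase fragment of HCV; Measured by: Cy5 fluorescence at 0 and 60 min, beacon hairpin quenching; Read-out basis: percent inhibition from t60/t0 fluorescence ratio; Times: reaction time 60 min, 25 °C; Repeats: single replicate; Compound dosing: single dose, 10.9 µM nominal final, DMSO 0.8% final.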
EBNA-1 inhibitor – blocks EBNA-1 binding to DNA; AID 1950; 0.34% of 300,000 active; EBNA-1 DNA binding, fluorescence polarization; inhibition, % at 14.8 µM; in the data active = inhibition above about 28%
ZTA counter – ZTA (EBV) inhibition in EBNA-1 counter-screen. P03206. ZTA-DNA binding, fluorescence polarization. inhibition, % at 11 µM. 0.15% of 320,000 active. AID 2234; in the data active = inhibition above about 33%
Target sequence (P03206 whole entry, looked up): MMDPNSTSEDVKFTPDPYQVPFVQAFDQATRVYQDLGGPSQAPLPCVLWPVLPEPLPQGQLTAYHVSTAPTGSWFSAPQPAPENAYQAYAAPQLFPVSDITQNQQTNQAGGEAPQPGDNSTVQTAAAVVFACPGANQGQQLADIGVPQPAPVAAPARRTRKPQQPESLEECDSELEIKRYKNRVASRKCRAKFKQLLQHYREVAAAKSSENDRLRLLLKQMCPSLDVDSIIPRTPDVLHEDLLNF
NS3 helicase cf – confirmation of Hepatitis C virus NS3 helicase inhibitors; shares compounds with HCV NS3 hel inh; NS3 helicase DNA unwinding, Cy5 molecular beacon fluorescence; inhibition, % at 10.9 µM; 31% of 1,600 active; AID 1943;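 active = inhibition above the mean of all tested compounds plus 3 SD, cutoff set per campaign, cut at about 36% in these data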
DNA FID counter – intercalator displacement, NS3 helicase counter-screen; shares compounds with HCV NS3 hel inh; DNA fluorescent intercalator displacement, fluorescence; inhibition, % at 7.9 µM; 4% of 1,600 active; AID 1945; in the data active = inhibition above about 37%;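 note: 0% = vehicle and 100% = reference compound; higher means more displacement of ethidium bromide from the DNA hairpin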
FID counter DR – counter-screen for HCV NS3 helicase inhibitors: DNA intercalator displacement dose response. shares compounds with HCV NS3 hel inh. fluorescent intercalator displacement from DNA, fluorescence. 120 tested, under 10 active. AID 2172. IC50, µM; call rule not given here
An asterisk follows results filed as active; nt = no result given; + = active, no number. Rows were chosen to be rich in hits. Some 1.2% of all compounds tested hit in one or more screens of this group.

SMILES	core dimer inh	HCV NS3 hel inh	EBNA-1 inhibitor	ZTA counter	NS3 helicase cf	DNA FID counter	others
COc1cccc(C(N)=O)c1OC(=O)Cc1ccccc1F	0	40*	-8	-3	2	13
O=C(Nc1ccc(F)cc1)N1CCOCC1	4	-4	-9	-7	nt	nt
CCOC(=O)C(=CNc1ccc(-c2ccco2)c(Cl)c1)C(=O)OCC	13	42*	4	5	14	-27
Cc1cccc(OCC(=O)N/N=C/C=C/c2ccco2)c1	28	43*	6	6	-7	4
NC(=O)c1cccc2ccccc12	0	-6	-2	7	nt	nt
O=C1NC(c2ccccc2)CCO1 (stereo not drawn)	0	56*	7	8	-10	13
CC(C)(C)OC(=O)N[C@H](C(=O)OC(C)(C)C)c1ccccc1	nt	nt	nt	11	nt	nt
COc1ccccc1NC(=O)c1ccc(Cl)c(S(=O)(=O)NCc2ccco2)c1	nt	nt	nt	-2	nt	nt
O=C(O)CN1C(=O)/C(=C\c2cc(Br)ccc2OCc2ccccc2Cl)SC1=S	12	47*	6	7	69*	48*
O=S(=O)(Nc1nc2ccccc2nc1NCc1ccco1)c1ccc(F)cc1	5	14	10	-5	nt	nt
Cc1cccc(-n2c(C)cc(/C=C3/C(=N)N4C(c5ccccc5)=CSC4=NC3=O)c2C)c1	11	-2	-3	-6	nt	nt
Cc1ccc(-n2cccc2/C=C2\C(=N)N3N=C(C(C)C)SC3=NC2=O)cc1	21	42*	6	4	35	-28
COc1ccc(CNc2ccccc2SC)cc1OC	1	1	18	-13	nt	nt
Cc1ccc(C2C(C(=O)c3cc4ccccc4o3)=C(O)C(=O)N2c2cc(C)on2)cc1 (stereo not drawn)	0	65*	-4	3	123*	-24	FID counter DR=>79
CCOC(=O)c1c(N2C(=O)Nc3ccccc3N2O)sc2c1CCCCC2	16	47*	4	-3	75*	-13
CC(=O)c1cccc(NS(=O)(=O)c2ccc(C(=O)Nc3ccccc3)cc2)c1	-20	42*	-6	-5	-18	-2
CCOC(=O)CN1C(=O)S/C(=C/c2ccc(OCc3ccc(C(=O)O)cc3)cc2)C1=O	8	42*	-19	-8	32	-8
Cc1ccc(S(=O)(=O)NN2C(=O)/C(=C/c3cccn3C)SC2=S)cc1	0	50*	12	17	60*	8
Cc1c(C#N)c(O)[nH]c(=O)c1N=Nc1ccc(S(N)(=O)=O)cc1	5	57*	-8	9	-15	12
Cc1ccc(CNC(=O)C(c2ccccc2)c2ccccc2)cc1	9	-5	4	8	nt	nt
CNc1ccc(Br)cc(C(=O)/C=C/c2ccc(Cl)cc2Cl)c1=O	45	38*	-7	6	74*	14	FID counter DR=>79
CC(C)(CO)[C@@H](O)C(=O)NCCC(=O)O	4	nt	1	8	nt	nt
COc1ccc([N+](=O)[O-])cc1NCc1cccc([N+](=O)[O-])c1	-2	41*	3	11	-6	23
Cc1ccc(NC(=S)NCc2ccc3c(c2)OCO3)cc1C	3	-1	14	-5	nt	nt
CCNc1ccc(Br)cc(C(=O)/C=C/c2ccc(Cl)cc2)c1=O	24	28	-2	8	nt	nt
SMILES	core dimer inh	HCV NS3 hel inh	EBNA-1 inhibitor	ZTA counter	NS3 helicase cf	DNA FID counter	others
Cc1ccc(NS(=O)(=O)c2ccc3c(c2)CCN3C(=O)CCC(=O)O)cc1Cl	-5	48*	-4	-38	23	-30
CC1=NN(C(N)=S)C(=O)C1N=Nc1ccccc1O (stereo not drawn)	-6	42*	-13	-18	-15	17
CC(=O)c1sc2nc(CSc3nnnn3-c3ccccc3)[nH]c(=O)c2c1C	74*	36*	10	1	5	13
N=C1/C(=C\c2ccc(-c3cccc(Cl)c3)o2)C(=O)N=C2SC=C(c3ccccc3)N12	41	46*	13	-2	80*	17
Cc1cc(C)n2nc(C(=O)Nc3ccc4c(c3)OCCO4)nc2n1	nt	nt	nt	-8	nt	nt
O=C(O)CCn1cc(C(=O)O)c(-c2ccccc2)n1	0	45*	5	-4	-12	2
CN(C)c1ccc(N=Cc2ccco2)cc1	-16	41*	+	+	5	11
CCOC(=O)c1[nH]c2c(c1C)C(=O)CC(c1ccco1)C2 (stereo not drawn)	44	13	7	-11	nt	nt
Cc1ccccc1COc1ccc(-c2nnn(CC(=O)O)n2)cc1	nt	40*	nt	nt	27	-15
Cc1ccc(S(=O)(=O)NN2C(=O)/C(=C/c3ccc(C(=O)O)cc3)SC2=S)cc1	4	37*	-17	14	-19	-7
O=C(N/N=C/C=C/c1ccco1)c1ccncc1	-2	9	-8	7	nt	nt
Cc1ccc(S(=O)(=O)N2CCOCC2)cc1C(=O)OCC(=O)NC1CCCC(C)C1C (stereo not drawn)	nt	nt	nt	14	nt	nt
Cc1cccc2nc(-c3ccco3)c(Nc3ccc4c(c3)OCO4)n12	-3	40*	-6	15	9	3
C(=N\C(/N=C/c1ccco1)c1ccco1)/c1ccco1	2	25	-16	-15	nt	nt
COc1ccc(N2C(=O)C3C(C2=O)C(C(=O)c2ccc(Cl)cc2)N2CCCC32)cc1 (stereo not drawn)	17	40*	8	3	33	-24
CC(=C\c1ccco1)/C=C1/SC(=S)N(CC(=O)O)C1=O	-2	45*	3	-16	3	-1
O=C1C(=O)N(Cc2ccncc2)C(c2cccc(O)c2)/C1=C(\O)c1ccc2c(c1)OCCO2 (stereo not drawn)	-12	41*	1	-23	-9	12
